# Published values pooled from the literature.
# Each line is one published result; the experiments were not run side by side.
# Effect on: metabolic stability
Compound,test system,setting,half-life [min]
O=C(c1ccc(F)cc1)C1CCN(CCn2c(=O)[nH]c3ccccc3c2=O)CC1,"rat, liver microsomes",,17.8
CCN(CC)CCNC(=O)c1c(C)[nH]c(/C=C2\C(=O)Nc3ccc(F)cc32)c1C,"rat, liver microsomes",1 µM,77
CC(=O)c1c(C)c2cnc(Nc3ccc(N4CCNCC4)cn3)nc2n(C2CCCC2)c1=O,"rat, liver microsomes","1 µM, pH 7.4",90.4
O=c1ccc2ccc(O)cc2o1,"rat, liver microsomes",,2.42
O=c1ccc2ccc(O)cc2o1,"Sprague-Dawley rat, hepatocytes",1 µM,11.4
CCOc1ccc2ccc(=O)oc2c1,"male Sprague-Dawley rat, hepatocytes",1 µM,13.1
CN(C)C(=O)c1cc2cnc(Nc3ccc(N4CCNCC4)cn3)nc2n1C1CCCC1,"rat, liver microsomes","1 µM, pH 7.4",49.8
O=C1CC[C@H](N2Cc3cc(N4CCN(CC5CCN(c6ccc([C@@H]7c8ccc(O)cc8CC[C@@H]7c7ccccc7)cc6)CC5)CC4)ccc3C2=O)C(=O)N1,"Sprague-Dawley rat, hepatocytes",1 µM,83
